Tests used:
[1] = biological target: T1, Adenosine kinase (Toxoplasma gondii, UniProt Q9TVW2); test: Binding affinity to Toxoplasma gondii adenosine kinase after 20 mins by radioactivity method
T1 sequence (Q9TVW2 whole entry): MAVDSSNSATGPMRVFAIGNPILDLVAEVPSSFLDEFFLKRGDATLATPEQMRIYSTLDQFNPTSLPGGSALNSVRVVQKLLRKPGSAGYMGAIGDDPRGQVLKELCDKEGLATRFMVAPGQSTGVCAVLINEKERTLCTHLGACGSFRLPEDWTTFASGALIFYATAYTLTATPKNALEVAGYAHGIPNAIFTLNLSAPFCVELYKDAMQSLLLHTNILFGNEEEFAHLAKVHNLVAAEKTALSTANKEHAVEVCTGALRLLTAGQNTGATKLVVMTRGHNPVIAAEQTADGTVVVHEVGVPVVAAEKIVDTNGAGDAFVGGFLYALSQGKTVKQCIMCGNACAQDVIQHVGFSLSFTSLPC
Outline: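 Purified cloned T. gondii adenosine kinase in 50 mM Tris–Cl pH 7.4 with 2.5 mM ATP, 5 mM MgCl₂, 5 mM creatine phosphate, creatine kinase and [8-¹⁴C]adenosine (55 Ci/mol), with or without varied compound, at 37 °C under linear conditions. Stopped by boiling; adenosine and AMP separated by TLC (CHCl₃/MeOH/AcOH 102:12:6) and radioactivity quantified. Apparent Ki taken as apparent Km. ≥2 experiments in triplicate.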

[2] = test system: Toxoplasma gondii; test: Antimicrobial activity against wild-type Toxoplasma gondii RH infected in human CRL1634 cells assessed as intracellular parasite survival at 50 uM after 18 hrs by [5,6-[…]]uracil-based scintillation counting; format: functional
Outline: (§1)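 Confluent human foreskin fibroblasts (≤20 passages, RPMI-1640) plated ~5×10⁵/well for 24 h at 37 °C, 5% CO₂. Infected with isolated tachyzoites in 3% FBS medium, 1 parasite/cell, for 1 h, then washed with 10% FBS medium. Compounds in 50% ethanol added to 0–50 µM (final ethanol 2.5%). After 18 h, drug-free medium with [5,6-³H]uracil (5 µCi/mL) for 6 h. TCA precipitates collected on glass-fiber filters and counted by scintillation. Growth taken as % uptake of treated vs untreated; ≥2 experiments in triplicate.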

[3] = test system: Toxoplasma gondii; test: Antimicrobial activity against Toxoplasma gondii infected in human CRL1634 cells assessed as intracellular parasite survival at 25 uM after 18 hrs by [5,6-[…]]uracil-based scintillation counting; format: functional; outline: as §1
[4] = test system: Toxoplasma gondii; test: Antimicrobial activity against wild-type Toxoplasma gondii RH infected in human CRL1634 cells assessed as intracellular parasite survival at 10 uM after 18 hrs by [5,6-[…]]uracil-based scintillation counting; format: functional; outline: as §1
[5] = species: Homo sapiens; test: Cytotoxicity against uninfected human CRL1634 cells assessed as cell viability at 5 uM after 48 hrs by MTT assay
[6] = test system: Toxoplasma gondii; test: Antimicrobial activity against wild-type Toxoplasma gondii RH infected in human CRL1634 cells assessed as intracellular parasite survival at 5 uM after 18 hrs by [5,6-[…]]uracil-based scintillation counting; format: functional; outline: as §1
[7] = test system: Toxoplasma gondii (RH strain); test: Activity against Toxoplasma gondii RH in human CRL1634 cells after 18 hrs by [5,6-3H]uracil incorporation assay
[8] = test system: Toxoplasma gondii; test: Antimicrobial activity against wild-type Toxoplasma gondii RH infected in human CRL1634 cells assessed as intracellular parasite survival at 25 uM after 18 hrs by [5,6-[…]]uracil-based scintillation counting; format: functional; outline: as §1
[9] = species: Homo sapiens; test: Cytotoxicity against uninfected human CRL1634 cells assessed as cell viability at 10 uM after 48 hrs by MTT assay
[10] = test system: Toxoplasma gondii; test: Antimicrobial activity against adenosine kinase deficient Toxoplasma gondii TgAK-3 infected in human CRL1634 cells assessed as intracellular parasite survival at 10 uM after 18 hrs by [5,6-[…]]uracil-based scintillation counting; format: functional; outline: as §1
[11] = test system: Toxoplasma gondii; test: Antimicrobial activity against adenosine kinase deficient Toxoplasma gondii TgAK-3 infected in human CRL1634 cells assessed as intracellular parasite survival at 25 uM after 18 hrs by [5,6-[…]]uracil-based scintillation counting; format: functional; outline: as §1
[12] = test system: Toxoplasma gondii; test: Antimicrobial activity against adenosine kinase deficient Toxoplasma gondii TgAK-3 infected in human CRL1634 cells assessed as intracellular parasite survival at 50 uM after 18 hrs by [5,6-[…]]uracil-based scintillation counting; format: functional; outline: as §1
[13] = test system: Toxoplasma gondii; test: Antimicrobial activity against adenosine kinase deficient Toxoplasma gondii TgAK-3 infected in human CRL1634 cells assessed as intracellular parasite survival at 5 uM after 18 hrs by [5,6-[…]]uracil-based scintillation counting; format: functional; outline: as §1
[14] = biological target: T2, Adenosine kinase (Toxoplasma gondii) (UniProt Q9TVW2); test: Ratio of Km for carbocyclic 6-benzylthioinosine to Km for drug for binding affinity to Toxoplasma gondii adenosine kinase after 20 mins by radioactivity method
T2 sequence (whole entry): T1 sequence (Q9TVW2 whole entry)

`OC[C@H]1C[C@@H](n2cnc3c(SCc4ccc(Br)cc4)ncnc32)[C@H](O)[C@@H]1O` was tested, and the Ki [1] was 21.1 µM.
For `OC[C@H]1C[C@@H](n2cnc3c(SCc4ccc(F)cc4)ncnc32)[C@H](O)[C@@H]1O`, the Ki [1] was 31.9 µM.
`CCc1nc(N)nc(N)c1-c1ccc(Cl)cc1` [PYRIMETHAMINE] gave an Activity [2] of 23%, an Activity [3] of 108% and an Activity [4] of 55%. The Activity [5] was 101%, the Activity [6] was 99% and the IC50 [7] was 16.1 µM. The Activity [8] was 25% and the Activity [9] was 100%.
In the case of `Nc1ccc(S(=O)(=O)Nc2ncccn2)cc1` [SULFADIAZINE], the Activity [2] is reported as 46%, the Activity [3] is reported as 100% and the Activity [4] is reported as 58%. For the same compound, the Activity [5] was 98%, the Activity [6] was 93% and the IC50 [7] was 27.3 µM. The Activity [8] was 53% and the Activity [9] was 100%.
In the case of `OC[C@H]1C[C@@H](n2cnc3c(SCc4ccc(Cl)c(Cl)c4)ncnc32)[C@H](O)[C@@H]1O`, the Ki [1] is reported as 16.8 µM.
`OC[C@H]1C[C@@H](n2cnc3c(SCc4ccc(OC(F)(F)F)cc4)ncnc32)[C@H](O)[C@@H]1O` showed a Ki [1] of 65.5 µM.
Compound `OC[C@H]1O[C@@H](n2cnc3c(SCc4ccccc4)ncnc32)[C@H](O)[C@@H]1O` [6-BENZYLTHIOINOSINE] has a Ki [1] of 14.3 µM.
Work on `Cc1ccc(CSc2ncnc3c2ncn3[C@@H]2C[C@H](CO)[C@@H](O)[C@H]2O)cc1` yielded an Activity [2] of 0%, an Activity [3] of 100% and an Activity [10] of 100%. The Activity [4] was 2.5%, the Activity [11] was 100% and the Activity [5] was 100%. For the same compound, the Activity [12] was 100%, the Activity [13] was 99% and the Activity [6] was 43%. The Ki [1] was 7.5 µM, the IC50 [7] was 11.9 µM and the Ratio [14] was 14. It also gave an Activity [8] of 0% and an Activity [9] of 100%.
In the case of `COc1ccc(CSc2ncnc3c2ncn3[C@@H]2C[C@H](CO)[C@@H](O)[C@H]2O)cc1`, the Ki [1] is reported as 62 µM.
`Cc1ccccc1CSc1ncnc2c1ncn2[C@@H]1C[C@H](CO)[C@@H](O)[C@H]1O` was tested, and the Ki [1] was 24.9 µM.
Work on `OC[C@H]1C[C@@H](n2cnc3c(SCc4cccc(C(F)(F)F)c4)ncnc32)[C@H](O)[C@@H]1O` yielded a Ki [1] of 22.2 µM.
In the case of `OC[C@H]1C[C@@H](n2cnc3c(SCc4ccccc4Cl)ncnc32)[C@H](O)[C@@H]1O`, the Ki [1] is reported as 24.2 µM.
Compound `COC(=O)c1ccc(CSc2ncnc3c2ncn3[C@@H]2C[C@H](CO)[C@@H](O)[C@H]2O)cc1` has a Ki [1] of 40.9 µM.
`O=[N+]([O-])c1cccc(CSc2ncnc3c2ncn3[C@@H]2C[C@H](CO)[C@@H](O)[C@H]2O)c1` gave a Ki [1] of 26.6 µM.
Work on `Cc1cccc(CSc2ncnc3c2ncn3[C@@H]2C[C@H](CO)[C@@H](O)[C@H]2O)c1` yielded a Ki [1] of 26.8 µM.
For `OC[C@H]1C[C@@H](n2cnc3c(SCc4ccccc4F)ncnc32)[C@H](O)[C@@H]1O`, the Ki [1] was 54.8 µM.
`N#Cc1ccc(CSc2ncnc3c2ncn3[C@@H]2C[C@H](CO)[C@@H](O)[C@H]2O)cc1` was tested, and the Ki [1] was 129 µM.
`OC[C@H]1C[C@@H](n2cnc3c(SCc4ccc(Cl)cc4Cl)ncnc32)[C@H](O)[C@@H]1O` gave a Ki [1] of 60.7 µM.
Work on `OC[C@H]1C[C@@H](n2cnc3c(SCc4c(F)cccc4Cl)ncnc32)[C@H](O)[C@@H]1O` yielded a Ki [1] of 31.3 µM.
`OC[C@H]1C[C@@H](n2cnc3c(SCc4ccc(Cl)cc4)ncnc32)[C@H](O)[C@@H]1O` gave an Activity [2] of 0%, an Activity [3] of 100% and an Activity [10] of 100%. For the same compound, the Activity [4] was 12%, the Activity [11] was 100% and the Activity [5] was 100%. The Activity [12] was 100%, the Activity [13] was 100% and the Activity [6] was 73%. It also gave a Ki [1] of 15.6 µM, an IC50 [7] of 14.5 µM and an Activity [8] of 0%. For the same compound, the Activity [9] was 100%.
With `Cc1cc(C)c(CSc2ncnc3c2ncn3[C@@H]2C[C@H](CO)[C@@H](O)[C@H]2O)c(C)c1` the Ki [1] was 63.1 µM.
`CS(=O)(=O)c1ccc(CSc2ncnc3c2ncn3[C@@H]2C[C@H](CO)[C@@H](O)[C@H]2O)cc1` showed a Ki [1] of 73.7 µM.
Compound `OC[C@H]1C[C@@H](n2cnc3c(SCc4ccccc4)ncnc32)[C@H](O)[C@@H]1O` has a Ki [1] of 105 µM.
In the case of `O=[N+]([O-])c1ccc(CSc2ncnc3c2ncn3[C@@H]2C[C@H](CO)[C@@H](O)[C@H]2O)cc1`, the Ki [1] is reported as 94.1 µM.

Reference: ChEMBL document CHEMBL1157834, “Structure-activity relationships of carbocyclic 6-benzylthioinosine analogues as subversive substrates of Toxoplasma gondii adenosine kinase” (Bioorg Med Chem, 2010)
